From PMC9326885 (Journal of Food and Drug Analysis, 2017)
Where a name gives a salt, the structure may show the parent alone. Marks after values point to notes of the source that are not given here. Values belong to the compound of their own block, whether it stands above or below them.

Legend:
[1] = Effect of intravenous IS on the elimination of intravenous PSP in rats; format: in vivo, rat; conditions: for AUC(0-t) / clearance / MRT: male, Sprague-Dawley, rat, serum, iv, 5 mg/kg, mean ± S.E., n = 6; for AUC(0-t): AUC0-1440, area under concentration-time curve to 1440 min; for clearance: Cl, the clearance; for MRT: the mean residence time
Outline: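 Male Sprague–Dawley rats (370–420 g), fasted 12 h, received IV PSP 5.0 mg/kg with or without IV IS 10.0 mg/kg in a crossover design with a 1-week washout. Blood was drawn at 30–1440 min and serum was deproteinized with methanol and basified with NaOH. Absorbance was read at 560 nm (calibration 0.39–12.5 μg/mL). Noncompartmental analysis; paired t-test.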

[2] = Effect of oral indican on the pharmacokinetics of oral MTX in rats; format: in vivo, rat; conditions: mean ± S.E., n = 5; for MRT: male, Sprague-Dawley, rat, serum, po, the mean residence time
Outline: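 Male Sprague–Dawley rats (330–400 g), fasted 12 h, were given oral MTX 5.0 mg/kg alone or with oral indican 20.0 or 40.0 mg/kg in a parallel design. Serum MTX was measured by fluorescence polarization immunoassay (calibrated 0–1.0 μmol/L, LLOQ 0.01 μmol/L). Noncompartmental analysis: Cmax observed, AUC by trapezoidal rule to last point. Groups compared by one-way ANOVA with Scheffe's test.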

[3] = by OATs- and MRPs-mediated transports; cited from earlier work
[4] = intravenous bolus of PSP 5.0 mg/kg alone
[5] = intravenous bolus of PSP 5.0 mg/kg with intravenous bolus of IS 10.0 mg/kg

- Effect on the elimination of PSP (serum profiles) ([1]; intravenous IS 10.0 mg/kg with intravenous PSP 5.0 mg/kg): inhibited
SMILES: O=S(=O)(O)Oc1c[nH]c2ccccc12 [IS, indoxyl sulfate]

- MRT ([2]; 5 mg/kg, oral MTX 5.0 mg/kg alone): 5.26 h
- MRT ([2]; oral MTX 5.0 mg/kg coadministered with indican 20.0 mg/kg): 17 h
- MRT ([2]; oral MTX 5.0 mg/kg coadministered with indican 40.0 mg/kg): 16 h
- AUC0-2880, area under concentration-time curve to 2880 min ([2]; oral MTX 5.0 mg/kg alone): 63.6 ± 6.9^a μmole•min/L
SMILES: CN(Cc1cnc2nc(N)nc(N)c2n1)c1ccc(C(=O)N[C@@H](CCC(=O)O)C(=O)O)cc1 [MTX, Methotrexate]
- Fraction of MTX excreted via urine [3]: More than 80%

- AUC(0-t) [1, 4]: 21300 ng·h/mL
- AUC(0-t) [1, 5]: 64700 ng·h/mL
- clearance [1, 4]: 3.1 ± 0.4 mL/min/kg
- clearance [1, 5]: 1 ± 0.3 mL/min/kg
- MRT [1, 4]: 6.67 h
- MRT [1, 5]: 9.54 h
SMILES: O=S1(=O)OC(c2ccc(O)cc2)(c2ccc(O)cc2)c2ccccc21 [PSP, phenolsulfonphthalein]
